The subject of series [1] is Mus musculus. Kind of series: Antidiabetic activity in diet-induced obesity C57BL/6 mouse model assessed as reduction of plasma insulin level at 100 mg/kg, po daily once after 10 weeks. It counts as functional, organism-based. The arrangement: dose 100 mg/kg. The procedure, abridged:
(§1)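 Male C57BL/6 mice were fed a 60%-fat diet from 9 weeks of age until about 40 g, in groups of 6-10. They were dosed by oral gavage once daily in 2% HPMC + 0.2% DOSS, with 29 at 100 mg/kg and rosiglitazone at 5 mg/kg, alongside vehicle groups on lean and high-fat diet. Fed glucose was read at weeks 2, 4, 6, 8 and 10. Clinical chemistry and hematology were also measured. Analysis by ANOVA.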

The nature of series [2]: Cmax in Sprague-Dawley rat at 100 mg/kg, po or 10 mg/kg, iv. It counts as ADME, organism-based. The settings on record: in vivo. The procedure, abridged:
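Male Sprague-Dawley rats (250 g, 3 per dose group) received 100 mg/kg by oral gavage in 2% HPMC + 0.2% DOSS, or 10 mg/kg iv by tail vein in 10% ethanol/40% PEG/50% H2O. Blood was drawn at 0.033-24 h postdose for drug levels.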

For series [3], the system named is Mus musculus. Kind of series: Antidiabetic activity in diet-induced obesity C57BL/6 mouse model assessed as reduction of plasma insulin level at 100 mg/kg, po daily once after 2 weeks. Type of series: functional, organism-based. The arrangement: dose 100 mg/kg. In short, it runs like this: as §1
Series [4] deals with Mus musculus. Kind of series: Antidiabetic activity in C57BL/6 mouse assessed as overt sign of hypoglycemia at 100 mg/kg, po daily once after 10 weeks. Type of series: functional, organism-based. The arrangement: dose 100 mg/kg. In short, it runs like this: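 Lean chow-fed mice were dosed 100 mg/kg po daily in 2% HPMC + 0.2% DOSS for 10 weeks and watched for overt hypoglycemia.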

For the next series, the target named is Cytochrome P450 2C19 (Homo sapiens, UniProt P33261). Briefly: Inhibition of CYP2C19 at 25 uM. It counts as ADME. In short, it runs like this: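 Inhibition of CYP isozymes was tested up to a highest concentration of 25 µM.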
Cytochrome P450 2C19, sequence (P33261 whole entry): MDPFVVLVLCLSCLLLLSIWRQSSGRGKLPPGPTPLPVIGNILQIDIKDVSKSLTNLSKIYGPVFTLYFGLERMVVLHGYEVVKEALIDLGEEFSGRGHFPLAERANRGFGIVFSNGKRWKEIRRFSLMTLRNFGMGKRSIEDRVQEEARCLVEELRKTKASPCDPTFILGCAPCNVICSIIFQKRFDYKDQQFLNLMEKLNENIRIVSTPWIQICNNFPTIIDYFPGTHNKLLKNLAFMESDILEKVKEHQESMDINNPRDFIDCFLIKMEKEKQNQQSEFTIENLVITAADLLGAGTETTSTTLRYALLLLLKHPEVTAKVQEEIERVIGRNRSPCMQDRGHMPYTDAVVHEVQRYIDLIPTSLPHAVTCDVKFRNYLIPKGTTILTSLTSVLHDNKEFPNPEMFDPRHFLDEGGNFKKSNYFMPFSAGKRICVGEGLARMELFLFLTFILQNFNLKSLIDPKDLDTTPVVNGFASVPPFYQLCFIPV
The subject of series [5] is Mus musculus. Briefly: Antidiabetic activity in diet-induced obesity C57BL/6 mouse model assessed as reduction of plasma insulin level at 100 mg/kg, po daily once after 10 weeks.

The source made the active and inactive calls. The calls are words filed in the database; no cut-off is given here.

As usually defined, the Cmax is the maximum level reached in the sampled fluid or tissue. Regarding `O=C(Nc1ccccc1-c1cn2c(CN3CCNCC3)csc2n1)c1cnc2ccccc2n1`, the result with Mus musculus [1], in the series with Mus musculus [3] and in the series on Mus musculus [5] was Active. This molecule also gave a maximum concentration (Cmax) in series [2] of 320 nM. In addition, the outcome with Mus musculus [4] was inactive. Moreover, the Activity result on Cytochrome P450 2C19 is reported as “Not Active”.

The record behind these values is ChEMBL document CHEMBL1140923, “Discovery of imidazo[1,2-b]thiazole derivatives as novel SIRT1 activators” (J Med Chem, 2009).
